MEKK2mut PB1 HTS: signal of MEK5 binding to mutant human MEKK2 PB1 domain. bead flow cytometry, Alexa488-MEK5 binding to MEKK2 mutant. percent response, % at 10 µM. hit rate 0.35% among 290,000. AID 1530; in the data active = percent response above about 24%, passing the limit was not always enough
UBC13 polyUb: inhibitors of human UBC13 polyubiquitin chain formation | P61088 | hit rate 0.47% among 330,000 | TR-FRET | inhibition, % at 20 µM | AID 485273; in the data active = inhibition above about 45%, passing the limit was not always enough
Target sequence (P61088 whole entry, looked up): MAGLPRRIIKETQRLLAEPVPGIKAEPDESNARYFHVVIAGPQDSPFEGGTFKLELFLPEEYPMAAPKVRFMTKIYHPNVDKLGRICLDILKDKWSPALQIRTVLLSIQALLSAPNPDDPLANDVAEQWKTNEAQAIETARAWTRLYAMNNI
MEKK3 PB1 HTS: modulators (inhibitors or enhancers) of MEK5 binding to human MEKK3 PB1 domain | bead-based flow cytometry, Alexa488-MEK5 binding to MEKK3; actives lie on both sides; 0 = blocked by unlabeled MEK5, 100 = vehicle | binding response (% of control), % at 10 µM | hit rate 1.4% among 290,000;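 active = binding response more than 3 SD above or below the average of its plate-row segment, actives on both sides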;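 note: Alexa488 bead fluorescence after subtracting the streptavidin-only scavenger bead signal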
MEKK2wt PB1 HTS: raises or lowers MEK5 binding to wildtype human MEKK2 PB1 domain. hit rate 1.1% among 290,000. Q9Y2U5. AID 1531. bead flow cytometry, Alexa488-MEK5 binding to MEKK2 WT; actives lie on both sides. binding response (% of control), % at 10 µM; in the data active = binding response below about 67% or above about 130%
Apaf-1 inh: inhibitors of human Apaf-1 apoptosome; O14727; reconstituted apoptosome caspase-3 activity, DEVD-Rh110 fluorescence; inhibition, % at 20 µM; hit rate 0.71% among 330,000; active = inhibition of at least 40% at 20 µM
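Material: biochemical Apaf-1 apoptosome reconstitution. Medium: Hepes buffer, pH 7.5. Also added: cytochrome c activation, bis-DEVD rhodamine 110 substrate. Timing: 30 min compound preincubation, 50 min activation, room temperature. Measured by: rhodamine 110 fluorescence at Ex 480/Em 540 nm.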
UCH37 DUB inh: inhibitors of human deubiquitinating enzyme UCH37; Q9Y5K5; purified proteasome/UCH37, Ub-AMC cleavage fluorescence; inhibition, % (test concentration not listed); hit rate 0.33% among 330,000;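 active = mean inhibition over replicate wells above about 20%, limit read from the data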
Target sequence (Q9Y5K5 whole entry, looked up): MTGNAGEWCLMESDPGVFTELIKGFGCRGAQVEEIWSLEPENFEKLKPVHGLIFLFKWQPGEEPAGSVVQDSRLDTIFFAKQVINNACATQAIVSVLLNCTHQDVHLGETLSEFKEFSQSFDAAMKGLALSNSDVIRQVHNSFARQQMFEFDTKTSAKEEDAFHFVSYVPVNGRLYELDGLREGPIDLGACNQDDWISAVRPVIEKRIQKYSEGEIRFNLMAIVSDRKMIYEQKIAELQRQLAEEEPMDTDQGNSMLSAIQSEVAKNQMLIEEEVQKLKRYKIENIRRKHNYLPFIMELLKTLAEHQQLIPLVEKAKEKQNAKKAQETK
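Material: human UCH37 enzyme supplied as purified proteasome complex. Measure: % inhibition of Ub-AMC cleavage fluorescence. Medium: pH 7.4 Tris-HCl (50 mM) with ovalbumin, ATP-MgCl2, DTT. Times: 30 min preincubation with enzyme, 25 min cleavage at room temperature. Detection: AMC fluorescence intensity at 355/460 nm.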
MEKK2wt confirm: raises or lowers MEK5 binding to wildtype human MEKK2, retest; shares compounds with MEKK3 PB1 HTS; bead flow cytometry, Alexa488-MEK5 binding to MEKK2 WT; actives lie on both sides; binding response (% of control), % at 10 µM; hit rate 2.4% among 5,900; in the data active = binding response below about 16% or above about 210%; inactive = in between
MEKK2mut confirm: signal of MEK5 binding to mutant human MEKK2, retest; percent response, % at 10 µM; shares compounds with MEKK3 PB1 HTS; bead flow cytometry, Alexa488-MEK5 binding to MEKK2 mutant; hit rate 2% among 5,900; in the data active = percent response mostly above about 71%, no sharp cut-off; inactive = mostly below about 38%;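 note: higher means compound restores mutant binding toward wildtype level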
MEKK3 confirm: confirmation of inhibitors of MEK5 binding to human MEKK3; shares compounds with MEKK3 PB1 HTS; bead flow cytometry, Alexa488-MEK5 binding to MEKK3; stronger effect = lower value; binding response (% of control), % at 10 µM; hit rate 1.8% among 5,900; AID 1894;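 active = binding response below 72% of control, or above a set upper limit, though filed actives all read lower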
Each line names hits and unclear results; the compound was inactive in the other large screens (follow-up assays come after a bar, where shown); [ ] = dose if it differs, or a comment. This is a sample that favours compounds with a hit; in the whole collection about 3% have one here.

Cc1onc(-c2ccccc2)c1-c1csc(N/N=C/c2ccccc2)n1	MEKK3 PB1 HTS 68[inhibitor] (no result: UCH37 DUB inh) | MEKK2wt confirm inactive | MEKK2mut confirm inactive | MEKK3 confirm inactive
NC(=O)C(c1ccccc1)c1ncc(C(F)(F)F)cc1Cl (stereo not given)	none
O=C(CN1CCOCC1)NNc1c2ccccc2nc2ccccc12	MEKK3 PB1 HTS 40[inhibitor], MEKK2wt PB1 HTS 37[inhibitor] | MEKK2wt confirm inactive | MEKK2mut confirm inactive | MEKK3 confirm inactive
COc1ccc(/C(N)=N/OC(=O)Cc2cccs2)cc1OC	MEKK3 PB1 HTS 150.0 | MEKK2wt confirm inactive | MEKK2mut confirm inactive | MEKK3 confirm inactive
COC(=O)CCC(=O)OC1(C)C(=O)C2=CN(Cc3ccco3)C(c3ccc(OC)cc3)=CC2=C(Br)C1=O (stereo not given)	none (no result: UCH37 DUB inh)
Cc1ccc(CN2CCC(CNS(=O)(=O)c3ccc(-c4ccc(=O)[nH]n4)s3)CC2)cc1	none
Cc1cc(N=Nc2ccc(C)c(N=Nc3cc(C)c(N)cc3N)c2)c(N)cc1N	MEKK3 PB1 HTS 67[inhibitor] (no result: UCH37 DUB inh) | MEKK2wt confirm inactive | MEKK2mut confirm inactive | MEKK3 confirm 70
COCCNC(=O)C(c1ccc(C)o1)N(Cc1ccc(F)cc1)C(=O)Cn1nnc2ccccc21 (stereo not given)	none
O=C(Nc1ccccc1C(=O)N1CCOCC1)c1ccc(Br)cc1	none
Cc1cccc(C(=O)N[C@H](C(=O)Nc2ccc(S(=O)(=O)NC3=NCCCCC3)cc2)C(C)C)c1	none
CCCCNc1ccccc1C(=O)OCC(=O)Nc1ccc(S(N)(=O)=O)cc1	none
Cc1ccc(NC(=O)CN(C)C(=O)COC(=O)c2oc3ccccc3c2C)cc1	none (no result: MEKK2mut PB1 HTS, MEKK3 PB1 HTS, MEKK2wt PB1 HTS)
CC(C)(C)c1cc[n+](/C(C(=S)NC2CC2)=C(/[O-])c2ccc(Cl)s2)cc1	MEKK3 PB1 HTS 81.0[inhibitor] | MEKK2wt confirm inactive | MEKK2mut confirm inactive | MEKK3 confirm inactive
COc1cc(OC)c2c(c1C(CCN1CCOCC1)c1ccc(N(C)C)cc1)OC(=O)CC2c1ccc(N(C)C)cc1 (stereo not given)	none
CSCCC(NS(=O)(=O)c1ccccc1F)C(=O)NNC(=O)c1csc(N2CCOCC2)n1 (stereo not given)	none (no result: MEKK2mut PB1 HTS, MEKK3 PB1 HTS, MEKK2wt PB1 HTS)
CC(=NNC(=O)CC(=O)NN=C(C)c1ccc([N+](=O)[O-])cc1)c1ccc([N+](=O)[O-])cc1	none (no result: MEKK2mut PB1 HTS, UBC13 polyUb, MEKK3 PB1 HTS, MEKK2wt PB1 HTS, Apaf-1 inh)
OC1(c2ccc(Cl)cc2)CCN(Cc2c[nH]c3ccccc23)CC1	MEKK2wt PB1 HTS 151 | MEKK2wt confirm inactive | MEKK2mut confirm inactive | MEKK3 confirm inactive
O=C1CSc2ccc(C(=O)O)cc2N1	none
COC(=O)c1ccc(Cn2nc(C)c(Br)c2C)cc1	none
CC1CCCC(NC(=O)CSc2ccc(F)cc2)C1C (stereo not given)	none
COc1ccc(C(C)=O)cc1COC(=O)CNC(=O)c1ccccc1F	MEKK3 PB1 HTS 138 | MEKK2wt confirm inactive | MEKK2mut confirm inactive | MEKK3 confirm inactive
Fc1ccc(-n2cc(CNCCc3cccnc3)c(-c3ccccc3Cl)n2)cc1	MEKK2mut PB1 HTS 66, MEKK2wt PB1 HTS 221 | MEKK2wt confirm inactive | MEKK2mut confirm inactive | MEKK3 confirm inactive
COc1ccccc1NC(=O)CSc1nc2n[nH]c(C)c2c(=N)n1-c1ccccc1Cl	MEKK2wt PB1 HTS 140 | MEKK2wt confirm inactive | MEKK2mut confirm inactive | MEKK3 confirm inactive
CCOc1ccc(-c2nonc2NC(=O)c2ccco2)cc1OCC	none
CC1C(C)C(O)(c2ccccc2)CCN1C (stereo not given)	MEKK3 PB1 HTS 130 | MEKK2wt confirm inactive | MEKK2mut confirm inactive | MEKK3 confirm inactive
Cc1ccc(/C=C2/NC(=O)N(Cc3ccccc3)C2=O)o1	MEKK2wt PB1 HTS 2.0[inhibitor] | MEKK2wt confirm inactive | MEKK2mut confirm inactive | MEKK3 confirm inactive
O=C(c1cccs1)N1CCC(c2nc3c(nnn3Cc3cccc(Cl)c3)c(=O)[nH]2)CC1	none
